The values that follow come from ChEMBL document CHEMBL2385037, “Bioactive dimeric carbazole alkaloids from Murraya koenigii” (J Nat Prod, 2013).

The IC50 is the point on the concentration scale where inhibition reaches its midpoint.

Series [1] concerns Radical scavenging activity. Nature of the series: Antioxidant activity assessed as DPPH free radical scavenging activity by spectrophotometric analysis. The series is classed as functional. (In general: DPPH is a stable violet radical that fades when it is reduced.)
Series [2] is described as follows: Antioxidant activity assessed as nitric oxide scavenging activity after 150 mins by Greiss method. The series is classed as functional.
The nature of series [3]: Antioxidant activity assessed as hydroxyl radical scavenging activity after 15 mins by spectrophotometric analysis. The series is classed as functional.
Series [4] concerns DNA. Put plainly: Binding affinity to calf thymus DNA by absorption titration. The conditions noted are these: Bos taurus. Format: nucleic-acid assay. In outline:
(§1)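 CT-DNA absorption titration: compound held at 50 μM while CT-DNA is raised over 0−25 μM, and electronic absorption spectra are recorded. The intrinsic binding constant Kb is fitted from [DNA]/(εa − εf) versus [DNA], with DNA counted in base pairs. εa = Aobs/[compound]; εf and εb are the free and fully bound extinction coefficients.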

For series [5], the target named is T1, Albumin (Bos taurus, UniProt P02769). Put plainly: Binding affinity to bovine serum albumin assessed as decrease in fluorescence intensity by Scatchard plot analysis. The series is classed as ADME. The conditions noted are these: cattle, isolated protein. In outline:
(§2)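 Intrinsic fluorescence quenching: emission spectra of BSA (2 μM) are recorded with compound added over 0−2.5 μM. The quenching data are analysed by Stern–Volmer and Scatchard plots to give the quenching constant Kq, the binding constant and the number of binding sites n.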

In series [6] the target is T1, Albumin. Put plainly: Binding affinity to bovine serum albumin assessed blue shift at 3 uM by UV-vis spectrophotometric analysis. Format: ADME. The conditions noted are these: cattle, isolated protein.
Series [7] relates to DNA. Nature of the series: Binding affinity to calf thymus DNA assessed as change in hypochromicity at 50 uM by UV-vis titration relative to control. Format: nucleic-acid assay. The conditions noted are these: Bos taurus. The method, boiled down:
as §1

In series [8] the target is T1, Albumin. Put plainly: Binding affinity to bovine serum albumin assessed as decrease in fluorescence intensity by Stern-Volmer plot analysis. The series is classed as ADME. The conditions noted are these: cattle, isolated protein. The method, boiled down: as §2
Series [9] has as its target T1, Albumin. Nature of the series: Binding affinity to bovine serum albumin assessed decrease in fluorescence at 1 to 2.5 uM at 15 nm wavelength by fluorescence spectrophotometric analysis. The series is classed as ADME. The conditions noted are these: cattle, isolated protein. The method, boiled down: (§3)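 Synchronous fluorescence: BSA (2 μM) is titrated with compound over 0−2.5 μM. Spectra are recorded at wavelength differences Δλ = 15 nm and Δλ = 60 nm.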

Series [10] concerns the target T1, Albumin. Nature of the series: Binding affinity to bovine serum albumin assessed decrease in fluorescence at 1 to 2.5 uM at 60 nm wavelength by fluorescence spectrophotometric analysis. The conditions noted are these: cattle, isolated protein. The series is classed as ADME. In outline: as §3
Series [11] relates to DNA. Nature of the series: Displacement of ethidium bromide from calf thymus DNA assessed as decrease in fluorescence intensity by Stern-Volmer plot analysis. Format: nucleic-acid assay. The conditions noted are these: Bos taurus. The method, boiled down:
(§4)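 Ethidium bromide displacement: emission of EB bound to CT-DNA (5 μM) is followed while compound is added over 0−50 μM. The Stern–Volmer Kq is the slope of I0/I versus [Q]. Kapp comes from KEB[EB] = Kapp[compound], taking the compound concentration at 50% loss of EB fluorescence, with KEB = 1.0 × 10^7 M−1 and [EB] = 5 μM.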

Series [12] concerns DNA. Put plainly: Displacement of ethidium bromide from calf thymus DNA assessed as decrease in fluorescence intensity by spectrophotometric analysis. The series is classed as nucleic-acid assay. The conditions noted are these: Bos taurus. The method, boiled down: as §4
A short description of series [13]: Inhibition of alpha glucosidase (unknown origin) assessed as p-nitrophenyl alpha-D-glucopyranoside conversion to p-nitrophenol after 30 mins by spectrophotometric analysis. Details: species or system Homo sapiens; call rule not given here.
The subject of series [14] is DNA. Nature of the series: Displacement of ethidium bromide from calf thymus DNA assessed as […] at 1 to 50 uM by fluorescence spectrophotometric analysis relative to control. Format: nucleic-acid assay. The conditions noted are these: Bos taurus. In outline:
as §4

For series [15], the target named is T1, Albumin. Put plainly: Binding affinity to bovine serum albumin assessed as change in hypochromicity at 1 to 2.5 uM by spectrophotometric analysis relative to control. The series is classed as ADME. The conditions noted are these: cattle, isolated protein.
The test system of series [16] is AGS. Put plainly: Cytotoxicity against human AGS cells incubated for 24 hrs followed by compound washout measured after 48 hrs by MTT assay. Format: functional, cell-based. A general note: Tetrazolium assays rely on reduction of a dye to a coloured formazan, in cell work by metabolically active cells.
Series [17] relates to HeLa. Nature of the series: Cytotoxicity against human HeLa cells incubated for 24 hrs followed by compound washout measured after 48 hrs by MTT assay. The series is classed as functional, cell-based.
In series [18] the test system is HCT-116. Put plainly: Cytotoxicity against human HCT116 cells incubated for 24 hrs followed by compound washout measured after 48 hrs by MTT assay. Format: functional, cell-based.

T1 sequence (P02769 whole entry): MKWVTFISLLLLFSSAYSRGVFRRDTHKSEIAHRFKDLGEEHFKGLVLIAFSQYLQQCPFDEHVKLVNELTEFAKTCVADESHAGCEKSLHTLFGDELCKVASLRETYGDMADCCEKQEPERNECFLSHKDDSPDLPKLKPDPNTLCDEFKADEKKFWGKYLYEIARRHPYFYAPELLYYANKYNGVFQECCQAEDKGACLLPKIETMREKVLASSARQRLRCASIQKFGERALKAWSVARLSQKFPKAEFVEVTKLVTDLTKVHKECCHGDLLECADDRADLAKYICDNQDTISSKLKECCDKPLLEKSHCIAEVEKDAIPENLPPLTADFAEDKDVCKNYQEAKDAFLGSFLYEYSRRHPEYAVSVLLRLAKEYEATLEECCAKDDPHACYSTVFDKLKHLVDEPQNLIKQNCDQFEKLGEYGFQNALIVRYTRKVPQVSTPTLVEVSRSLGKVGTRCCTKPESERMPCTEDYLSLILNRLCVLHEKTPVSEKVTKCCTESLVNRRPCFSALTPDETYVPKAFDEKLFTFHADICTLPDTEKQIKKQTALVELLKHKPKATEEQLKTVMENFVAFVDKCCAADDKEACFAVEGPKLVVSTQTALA

Take `Cc1cc(C(C)(C)C)c(O)c(C(C)(C)C)c1` [BUTYLATED HYDROXYTOLUENE]: the IC50 was found to be 4.5 µM in series [1], 8.6 µM in series [2] and 11.5 µM in series [3].
The corresponding values for `C[C@@H]1O[C@@H](OC[C@H]2O[C@@H](Oc3c(-c4ccc(O)c(O)c4)oc4cc(O)cc(O)c4c3=O)[C@H](O)[C@@H](O)[C@@H]2O)[C@H](O)[C@H](O)[C@H]1O` [RUTIN] are 4.7 µM, 4.7 µM and 19.4 µM.
Regarding `COc1cc2c(cc1-c1c(OC)ccc3c1[nH]c1c4c(c(C)cc13)OC(C)(C/C=C(\C)CCC=C(C)C)C=C4)c1cc(C)c3c(c1n2C)C=CC(C)(C/C=C(\C)CCC=C(C)C)O3` (stereo not given), the IC50 in [1] was 41.8 µM; in [2] it was 8.6 µM; in series [13], 69 µM; in series [3], 13.2 µM. In addition, the Kb in [4] amounted to 2 ×10⁵ /M; in series [5], 0.09 ×10⁴ /M. Besides, the Activity entry is “Active” in series [6]; 54% in series [7]; “Active” in series [9]; “Active” in series [10]; 28% in series [14]; 36% in [15]. Also, the Kq amounted to 2.21 ×10⁵ /M in [8] and 0.3 ×10⁵ /M in series [11]. Also, in series [12], the Kapp is 0.13 ×10⁵ /M.
On to `COc1ccc2c([nH]c3c4c(c(C)cc32)OC(C)(C/C=C(\C)CCC=C(C)C)C=C4)c1-c1ccc2[nH]c3c4c(c(C)cc3c2c1O)OC(C)(C/C=C(\C)CCC=C(C)C)C=C4` (stereo not given), for which the IC50 amounted to 31.1 µM in series [1], 7.2 µM in series [2], 41.2 µM in series [13] and 8.8 µM in series [3]. Also, the results for the Kb in [4] and in series [5] were 2.2 ×10⁵ /M and 0.72 ×10⁴ /M, respectively. For the same compound, the Activity entry in series [6] was “Active”; in series [7] it was 55%; in series [9] it was “Active”; in [10] it was “Active”; in series [14], 22%; in series [15] it was 36%. The Kq was 2.2 ×10⁵ /M in series [8] and 0.1 ×10⁵ /M in [11]. The Kapp in [12] was 0.5 ×10⁵ /M.
Regarding `COc1ccc2c([nH]c3c4c(c(C)cc32)OC(C)(C/C=C(\C)CCC=C(C)C)C=C4)c1-c1c(O)ccc2[nH]c3c4c(c(C)cc3c12)OC(C)(C/C=C(\C)CCC=C(C)C)C=C4` (stereo not given), the IC50 in [1] stood at 31.9 µM; in series [16], 23.2 µM; in series [2], 6.5 µM; in series [17], 17.2 µM; in series [13], 45.4 µM; in series [18], 22.3 µM. In addition, the 50% inhibitory concentration (IC50) in series [3] stood at 12.3 µM. The Kb in series [4] came to 4.3 ×10⁵ /M; in series [5], 1.02 ×10⁴ /M. The Activity result in series [6] was “Active”; in series [7] it was 82%; in series [9] it was “Active”; in series [10], “Active”; in series [14] it was 44%; in series [15], 47%. Besides, the Kq in series [8] turned out to be 3.52 ×10⁵ /M; in series [11] it was 0.32 ×10⁵ /M. Also, in series [12], the Kapp was 1.6 ×10⁵ /M.
As to `C[C@H]1O[C@H](O[C@H]2[C@H](O)[C@@H](O)[C@@H](O[C@H]3[C@H](O)[C@@H](O)C(O)O[C@@H]3CO)O[C@@H]2CO)[C@H](O)[C@@H](O)[C@@H]1N[C@H]1C=C(CO)[C@@H](O)[C@H](O)[C@H]1O` (stereo not given in full) [ACARBOSE], the half-maximal inhibitory concentration (IC50) in series [13] came out at 15.2 µM.
